# Screening results: PubChem BioAssay, several laboratories
# ADAM17 inh – inhibitors of human ADAM17. 370,000 compounds, 0.83% hits. P78536. AID 720648. recombinant ADAM17, EDANS/DABCYL FRET peptide cleavage. inhibition, % at 6.95 µM;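 active = inhibition above the mean of compounds lying between control limits plus 3 SD, set per campaign, cut at about 8.5% in these data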;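 note: 0% = DMSO-only wells as the low control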
# Target sequence (P78536 215-824 limits assumed): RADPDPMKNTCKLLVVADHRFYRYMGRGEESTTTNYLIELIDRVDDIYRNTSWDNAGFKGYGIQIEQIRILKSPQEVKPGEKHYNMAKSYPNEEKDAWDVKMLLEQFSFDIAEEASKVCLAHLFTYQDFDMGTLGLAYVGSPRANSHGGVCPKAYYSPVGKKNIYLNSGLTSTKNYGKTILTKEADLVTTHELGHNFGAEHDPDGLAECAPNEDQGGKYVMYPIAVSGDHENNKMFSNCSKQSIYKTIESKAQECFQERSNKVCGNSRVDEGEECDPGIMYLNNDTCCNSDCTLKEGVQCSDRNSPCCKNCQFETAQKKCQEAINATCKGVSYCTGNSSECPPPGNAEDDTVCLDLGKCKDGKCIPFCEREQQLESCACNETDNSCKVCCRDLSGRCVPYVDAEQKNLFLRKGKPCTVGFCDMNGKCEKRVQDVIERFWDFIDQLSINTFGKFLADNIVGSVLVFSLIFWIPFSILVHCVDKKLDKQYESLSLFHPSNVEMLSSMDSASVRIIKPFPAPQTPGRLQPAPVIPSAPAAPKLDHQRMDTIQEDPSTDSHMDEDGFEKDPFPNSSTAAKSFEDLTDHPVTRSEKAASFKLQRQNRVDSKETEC
# ADAM10 inh – inhibits human ADAM10; O14672; recombinant ADAM10, EDANS/DABCYL FRET peptide cleavage, 3 h; inhibition, % at 7 µM; 370,000 compounds, 0.62% hits; AID 720582;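 active = inhibition above a per-campaign cutoff equal to the mean of compounds falling between control-based bounds plus 3 SD, cut at about 20% in these data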;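 note: 0% = DMSO wells while the 100% control is not disclosed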
# aDG glyco up – alpha-DG glycosylation activation | 360,000 compounds, 0.22% hits | Pro5-aDG cells, alpha-DG glycosylation AlphaScreen (IIH6); 0% Pro5, 100% B10-LARGE cell signal | activation, % at 10 µM;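 active = activation of at least 8% versus controls, or a plate z-score of at least 8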;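 note: Pro5 are CHO cells carrying HIG-tagged alpha-DG that lacks glycosylation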
# Lipid droplet – hepatic lipid droplet formation modulation; AML12 mouse hepatocytes, oleate lipid droplets, BODIPY imaging; inhibition, % at 6.5 µM; 240,000 compounds, 0.4% hits; AID 1656;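 active = lipid droplet intensity inhibited by at least 50%, with more than 500 cells counted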
#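 Test system: AML12 hepatocytes (mouse); reagent: oleate loading, 100 µM; dosing: one dose, 6.5 µM compound; incubation: overnight exposure; signal: fluorescence imaging, 20x objective, two fields per well; read-out basis: % inhibition of corrected integrated BODIPY droplet signal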
# MPTP inh – permeability transition pore inhibition; isolated mouse mitochondria, Ca2+ swelling absorbance, 30 min; inhibition, % at 10 µM; 360,000 compounds, 1.4% hits; AID 602449;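 active = inhibition of 50% or more, scaled per plate between neutral and stimulator controls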;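 note: 0% = DMSO wells given calcium and 100% = 1 mM EGTA wells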
# V-ATPase pH – regulators of yeast V-ATPase proton transport; S. cerevisiae, pHLuorin cytosolic pH fluorescence; response, % at 10 µM; 350,000 compounds, 0.37% hits; AID 504577; in the data active = response mostly above about 7.3%, no sharp cut-off; inactive = mostly below about 5.4%; note: actives read high
# Rh123 counter – mitochondrial membrane potential, counter-screen. shares compounds with MPTP inh. isolated mitochondria, Rhodamine 123 fluorescence. inhibition, % at 10 µM. 5,000 compounds, 78% hits. AID 624504; in the data active = inhibition above about 22%;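 note: 0% = DMSO vehicle and 100% = positive control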
# MPTP swell DR – dose response confirmation of mitochondrial permeability transition pore inhibitors | shares compounds with MPTP inh | isolated mitochondria swelling, absorbance | IC50, µM | 780 compounds, 58% hits; in the data active = IC50 below about 20 µM
# MPTP cs DR – MPTP inhibitor counter-screen activity, dose response; IC50, µM; shares compounds with MPTP inh; isolated mitochondria counterscreen, fluorescence read-out; 780 compounds, 49% hits; in the data active = IC50 below about 80 µM
# * = called active by the depositor; i = inactive; x = no result shown; + = active, no number; ! = repeats disagree. Shown are actives, neighbours in structure and some others; about 3.1% of the full set was active somewhere.
SMILES,ADAM17 inh,ADAM10 inh,aDG glyco up,Lipid droplet,MPTP inh,V-ATPase pH,Rh123 counter,others
CN(C)c1ccc(/C=C/c2cc[n+](C)c3ccccc23)cc1,-1,2,1,-19,75*,0,66*,
O=c1[nH]cc(N(CCCl)CCCl)c(=O)[nH]1,-1,5,x,x,x,x,x,
O=C(CN1C(=O)CN=C(c2ccccc2)c2cc(Cl)ccc21)NC1CCCCC1,6,0,x,x,x,x,x,
CCCCCCCCCCCCCCCC[n+]1ccccc1,-3,4,1,x,53*!,7,107*,
ClC(Cl)=C(c1ccc(Cl)cc1)c1ccc(Cl)cc1,2,10,0,x,77*,-4,-3,MPTP swell DR=i;MPTP cs DR=78*
COc1cc2c(cc1OC)C1C(=O)c3ccc4c(c3OC1CO2)CC(C(C)C)O4 (stereo not given),-4,-11,2,x,103*,1,88*,
CCN(CC)CCCNC(=O)c1c(O)c2ccccc2n(Cc2ccccc2)c1=O,1,15,1,x,79*,0,-7,MPTP swell DR=16*;MPTP cs DR=>80
CCCCCSc1cc(OC)c(CCNC)cc1OC,0,1,5,16,86*,-1,-20,MPTP swell DR=5.3*;MPTP cs DR=>80
CC[n+]1c(/C=C/N(C)c2ccccc2)sc2ccc(Cl)cc21,1,-1,0,x,7,-2,x,
CCC(=C(c1ccc(O)cc1)c1ccc(OCCN(C)C)cc1)c1ccccc1,1,-6,1,x,-1,0,x,MPTP swell DR=i;MPTP cs DR=>80
CCC(=NCCOc1ccc(Cl)cc1)c1c(O)n(C)c(=O)n(C)c1=O,0,1,2,-29,96*,-1,90*,
CCC(NC(=O)OCc1ccccc1)P(=O)(Oc1ccccc1)Oc1ccccc1 (stereo not given),1,7,x,x,x,x,x,
O=C(c1ccc(Cl)cc1)C1CCCN(Cc2cccc3cccnc23)C1 (stereo not given),0,0,0,-9,2,1,x,
CCCCCCCSc1cc(OC)c(CCNC)cc1OC,-2,0,-1,x,11,3,x,
O=C(CN1C(=O)[C@@H](Cc2ccccc2)N=C(c2ccccc2)c2ccccc21)NC1CCCCC1,-3,-1,x,x,x,x,x,
CC[C@H](C(N)=O)N1CCCC1=O,0,2,x,x,x,x,x,
Cc1ccc2c(c1)C1CN(C)CCC1N2C(=S)Nc1cccnc1 (stereo not given),-1,-1,0,3,0,-2,x,
CN(C)c1ccc(/C=C/C=C/c2sc3ccccc3[n+]2C)cc1,-1,4,3,-119,57*,-3,65*,
Cc1cc(C)n(-c2ccc(NN=C(C#N)C#N)cc2)n1,0,5,0,12,84*,8,90*,
CC1(C)C(=O)CC[C@@]2(C)C1=CCC1C2CC[C@]2(C)C(=O)CCC12 (stereo not given in full),2,4,1,x,59*,1,3,MPTP swell DR=6.3*;MPTP cs DR=13*
O=C(c1ccc(C(F)(F)F)cc1)C1CCCN(Cc2ccc(CO)o2)C1 (stereo not given),0,-4,0,-8,1,2,x,
CCN1C(=O)NC(=O)/C(=C/c2cc(C)n(-c3sc(C)c(C)c3C#N)c2C)C1=O,-5,-19,0,6,57*,-3,35*,
O=C(c1ccc(Cl)cc1)C1CCCN(Cc2cccc3ncccc23)C1 (stereo not given),0,6,1,-10,97*,-3,72*,
CCN1/C(=C\C=C\C2=[N+](CC)c3ccccc3C2(C)C)C(C)(C)c2ccccc21,x,x,1,-170,+,5,84*,
COc1cc2c(cc1OC)[C@H]1C(=O)c3ccc4c(c3O[C@H]1CO2)C[C@@H](C(C)(C)O)O4,0,-6,0,x,4,2,x,
SMILES,ADAM17 inh,ADAM10 inh,aDG glyco up,Lipid droplet,MPTP inh,V-ATPase pH,Rh123 counter,others
CCC(=O)c1ccc(OC(=O)N(C)c2ccccc2)cc1,0,-5,0,-2,-1,0,x,
CCN(CC)S(=O)(=O)c1ccc(NN=C(C#N)C#N)cc1,6,11,0,0,103*,0,80*,
CC(C)C(NC(=O)OCc1ccccc1)P(=O)(Oc1ccccc1)Oc1ccccc1 (stereo not given),1,1,x,x,x,x,x,
COc1ccc2c3c([nH]c2c1)[C@H](C=C(C)C)N1C(=O)[C@@H]2CCCN2C(=O)[C@@H]1C3,-5,-28,x,x,x,x,x,
O=C(O)c1cc2ccccc2n1C1CCN(Cc2ccccc2)CC1,0,-1,x,x,x,x,x,
S=C(c1ccc(Cl)cc1)N1CCOCC1,1,3,0,x,0,-1,x,
Cc1ccc(C(=O)NCCN2CCC3(CC2)C(=O)NCN3c2ccccc2)cc1,3,0,x,x,x,x,x,
COP(=O)(C(=O)Nc1ccccc1)C(CC(C)C)NC(=O)OCc1ccccc1 (stereo not given),-1,11,x,x,x,x,x,
CC[n+]1c(/C=C/C=C/c2ccc(N(C)C)cc2)sc2ccccc21,-1,5,2,-99,134*,0,71*,
CCCCOc1ccc(CCN)cc1Cl,3,6,0,-12,92*,4,-17,MPTP swell DR=6.6*;MPTP cs DR=>80
Cc1ccc2c(c1)C1CN(C)CCC1N2C(=O)Nc1cccc(Cl)c1 (stereo not given),-1,0,1,x,94*,4,91*,
CC(C)Oc1ccc(CCN)cc1Cl,1,0,0,-10,0,3,x,
CCOc1cccc(CNCCc2c(C)[nH]c3ccc(OC(F)(F)F)cc23)c1O,3,4,0,-30,80*,4,79*,
Cc1ncc(CN2CCCC(C(=O)c3ccc(C(C)(C)C)cc3)C2)s1 (stereo not given),2,12,3,8,75*,2,73*,
O=C(c1cc(C(=O)NCc2ccccc2)c(=O)n(Cc2ccccc2)c1)c1cc(Br)ccc1O,-3,-1,0,-30,84*,0,72*,
CN1c2ccc(Br)cc2[C@H]2NCC[C@H]2[C@H]1CO,-35,-151,x,x,x,x,x,
COc1cc2c(cc1OC)[C@@H]1C(=O)c3ccc4c(c3O[C@@H]1CO2)C[C@H](C(C)C)O4,-2,-2,3,-79,96*,2,83*,
N#CC(C#N)=NNc1ccc(-n2ccc(C(F)(F)F)n2)cc1,2,10,0,-37,78*,2,82*,
O=C(c1ccc(C(F)(F)F)cc1)C1CCCN(Cc2ccncc2)C1 (stereo not given),-3,0,2,-21,86*,2,48*,
O=C1CCC[C@@H]2C[C@@]3(C[C@@H]4CCN1[C@H]24)Nc1cc(Cl)ccc1NC3=NCc1ccccc1,3,7,0,x,0,-1,x,
